# Columns and labels:
# [1] = biological target: T1, Polyunsaturated fatty acid 5-lipoxygenase (Homo sapiens, UniProt P09917); test: Inhibition of 5-lipoxygenase in human polymorphonuclear leukocytes assessed as inhibition of LTB4 production preincubated for 15 mins measured after 10 mins by HPLC method; assay type: cell-based; settings: pooled result: one value given for 2 cell lines, strains, targets or settings
# T1 sequence (P09917 whole entry): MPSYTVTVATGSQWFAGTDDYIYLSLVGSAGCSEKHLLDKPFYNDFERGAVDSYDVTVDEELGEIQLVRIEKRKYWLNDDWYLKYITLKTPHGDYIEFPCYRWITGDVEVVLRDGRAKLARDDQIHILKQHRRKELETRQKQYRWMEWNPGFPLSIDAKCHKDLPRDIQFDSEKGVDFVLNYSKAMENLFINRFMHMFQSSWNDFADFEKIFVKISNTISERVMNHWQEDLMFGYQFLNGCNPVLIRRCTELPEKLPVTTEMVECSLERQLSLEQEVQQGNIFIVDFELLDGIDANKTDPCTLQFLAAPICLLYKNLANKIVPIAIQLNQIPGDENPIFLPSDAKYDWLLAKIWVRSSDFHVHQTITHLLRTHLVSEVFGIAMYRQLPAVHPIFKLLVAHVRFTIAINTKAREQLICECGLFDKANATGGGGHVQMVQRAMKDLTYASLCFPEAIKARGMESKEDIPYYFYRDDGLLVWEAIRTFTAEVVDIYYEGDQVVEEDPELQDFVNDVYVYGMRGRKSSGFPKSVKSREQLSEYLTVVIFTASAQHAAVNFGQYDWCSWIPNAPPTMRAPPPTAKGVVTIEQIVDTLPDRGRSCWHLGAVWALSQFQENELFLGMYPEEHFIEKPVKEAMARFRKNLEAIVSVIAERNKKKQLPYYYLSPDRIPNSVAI
# Method in brief: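 Isolated intact human polymorphonuclear leukocytes were preincubated with compound, then stimulated with 2.5 μM ionophore A23187 plus exogenous arachidonic acid (20 μM) to bypass cPLA₂ substrate supply. Three increasing concentrations were tested in three to five independent experiments and normalized to DMSO control. IC₅₀ was read by linear interpolation around 50% activity, reported as mean with SEM.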
# [2] = biological target: T1, Polyunsaturated fatty acid 5-lipoxygenase; test: Inhibition of 5-lipoxygenase in S100 supernatant assessed as inhibition of LTB4 production preincubated for 15 mins measured after 10 mins by HPLC method
# Method in brief: (§1)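 Cell-free assay using the 100000g supernatant (S100) of human PMNL homogenates. Samples were preincubated with compound, then 5-LO product formation was started with 1 mM CaCl₂ plus 20 μM arachidonic acid. Three increasing concentrations were tested in three to five independent experiments and normalized to DMSO control. IC₅₀ was estimated by linear interpolation around 50% activity.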
# [3] = biological target: T1, Polyunsaturated fatty acid 5-lipoxygenase; test: Inhibition of 5-lipoxygenase in S100 supernatant assessed as inhibition of (5(S)-hydroperoxy-6-trans-8,11,14-cis-eicosatetraenoic acid production preincubated for 15 mins measured after 10 mins by HPLC method; method in brief: as §1
# [4] = biological target: T2, Polyunsaturated fatty acid 5-lipoxygenase (Homo sapiens) (UniProt P09917); test: Inhibition of 5-lipoxygenase in human polymorphonuclear leukocytes assessed as residual activity at 30 uM relative to control; assay type: cell-based
# T2 sequence (whole entry): T1 sequence (P09917 whole entry)
# Method in brief: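 Intact isolated human PMNL were preincubated with compound, then 5-LO product formation was elicited with 2.5 μM A23187 and 20 μM exogenous arachidonic acid. Activity was expressed relative to DMSO control.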
# [5] = biological target: T2, Polyunsaturated fatty acid 5-lipoxygenase (Homo sapiens); test: Inhibition of 5-lipoxygenase in S100 supernatant assessed as residual activity at 30 uM relative to control
# Method in brief: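 PMNL homogenate 100000g supernatant (S100) was preincubated with compound, then stimulated with 1 mM CaCl₂ and 20 μM arachidonic acid. 5-LO product formation was expressed relative to DMSO control.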
# [6] = biological target: T1, Polyunsaturated fatty acid 5-lipoxygenase; test: Inhibition of 5-lipoxygenase
Structure (SMILES),IC50 [1] [nM],IC50 [2] [nM],IC50 [3] [nM],Activity [4] [%],Activity [5] [%],IC50 [6] [nM]
COc1ccc(/C=C2\SC(c3ccccc3)=NC2=O)cc1,530,150,150,,,
Cc1ccc(C2=NC(=O)/C(=C/C=C/c3ccccc3)S2)cc1,400,230,230,,,
COc1ccc(/C=C2\SC(N3CCCC3)=NC2=O)cc1,> 30000,> 30000,> 30000,> 60,> 60,
COc1ccc(/C=C2\SC(c3ccc(C)cc3)=NC2=O)cc1,660,300,300,,,
Cc1ccc(C2=NC(=O)/C(=C/c3cccc(Cl)c3)S2)cc1,580,300,300,,,
COc1cc(Cl)cc(/C=C2\SC(c3ccccc3)=NC2=O)c1O,650,300,300,,,
O=C1N=C(c2ccc(Cl)cc2)S/C1=C\c1ccc(O)cc1,400,110,110,,,
O=C1/C(=C/C=C/c2ccco2)S/C(=N\c2ccccc2)N1c1ccccc1,30000,> 30000,> 30000,> 60,> 60,
COc1ccc(/C=C2\SC(c3ccc(C(C)=O)cc3)=NC2=O)cc1,550,110,110,,,
COC(=O)COc1ccc(C2=NC(=O)/C(=C/c3ccc(OC)cc3)S2)cc1,860,580,580,,,
O=C1N=C(Nc2ccccc2)S/C1=C\c1ccccc1,> 30000,> 30000,> 30000,> 60,> 60,
COc1cccc(/C=C2\SC(c3ccccc3)=NC2=O)c1O,480,540,540,,,
COc1cc(/C=C2\SC(c3ccc(C)cc3)=NC2=O)cc(Cl)c1O,> 10000,2700,2700,,,
COc1ccc(/C=C2\SC(c3ccc(OC)cc3)=NC2=O)cc1,320,4000,4000,,,
COc1ccc(/C=C2\SC(c3ccc(N)cc3)=NC2=O)cc1,1930,630,630,,,
O=C1N=C(c2ccccc2)S/C1=C\c1c2ccccc2cc2ccccc12,4300,300,300,,,
COC(=O)COc1ccc(/C=C2\SC(c3ccc(C)cc3)=NC2=O)cc1,2110,190,190,,,
CCCOc1ccc(/C=C2\SC(N3CCCCCC3)=NC2=O)cc1,12000,14000,14000,,,

Structure (SMILES),IC50 [1] [nM],IC50 [2] [nM],IC50 [3] [nM],Activity [4] [%],Activity [5] [%],IC50 [6] [nM]
Cc1ccc(C2=NC(=O)/C(=C/c3ccccc3)S2)cc1,730,350,350,,,
COc1ccc(/C=C2\SC(c3ccc(C)cc3)=NC2=O)c(OC)c1OC,2450,400,400,,,
COc1ccc(/C=C2\SC(c3cccc(F)c3)=NC2=O)cc1,240,120,120,,,
COc1ccc(/C=C2\SC(c3cccc(C(C)=O)c3)=NC2=O)cc1,380,130,130,,,
COc1cccc(/C=C2\SC(c3ccc(C)cc3)=NC2=O)c1O,800,1300,1300,,,
CCOc1ccc(/C=C2\SC(c3ccccc3)=NC2=O)cc1,2000,500,500,,,
CCOc1cc(/C=C2\SC(c3ccc(C)cc3)=NC2=O)cc(Cl)c1O,2900,1250,1250,,,
COc1ccc(/C=C2\SC(c3ccc(C)cc3)=NC2=O)c(OC)c1,2020,980,980,,,
CN(C)c1ccc(/C=C2\SC(N3CCCCC3)=NC2=O)cc1,20000,> 30000,> 30000,> 60,> 60,
Cc1ccc(/C=C2\SC(Nc3ccc4ccccc4c3)=NC2=O)cc1,> 30000,> 30000,> 30000,> 60,> 60,
COc1cc(/C=C2\SC(c3ccccc3)=NC2=O)cc([N+](=O)[O-])c1O,4400,3000,3000,,,
COc1ccc(/C=C2\SC(c3ccc(Cl)cc3)=NC2=O)cc1,280,90,90,,,
C/C(=C1/SC(O)=NC1=O)c1cc(-c2ccccc2)c(O)c(-c2ccccc2)c1,,,,,,> 10000
COc1cc(/C=C2\SC(c3ccccc3)=NC2=O)cc(Cl)c1O,9500,3000,3000,,,
COc1ccc(/C=C2\SC(c3ccc(O)cc3)=NC2=O)cc1,1690,650,650,,,
COc1ccc(OC)c(/C=C2\SC(c3ccc(C)cc3)=NC2=O)c1,350,130,130,,,
CC(C)(C)c1ccc(/C=C2\SC(c3ccccc3)=NC2=O)cc1,910,300,300,,,
